Reference: ChEMBL document CHEMBL1122242, “Phenylenebis(oxy)bis[2,2-dimethylpentanoic acid]s: agents that elevate high-density lipoproteins” (1983)

How the values were obtained:
Format in all cases: functional
Rattus norvegicus [1] = species: Rattus norvegicus; experiment: Hypolipidemic effects(plasma TG) in male rats
Procedure, shortened: (§1)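 Male rats, 10 per group, fed 7 days on chow with 10% fat (5.5% added peanut oil), 1.5% cholesterol and 0.1% cholic acid. Oral gavage on days 4-7 in 4% acacia, usually 50 mg/kg daily. Fasted overnight, killed day 8, atrial blood into EDTA. Plasma cholesterol, TG and HDL cholesterol (after MnCl2/heparin precipitation) by Autoanalyzer. % change vs controls, Student's t test.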

Rattus norvegicus [2] = experiment: Hypolipidemic effects (low-density lipoprotein (LDL) cholesterol) in male rats; Compound was screening orally at 50 mg/Kg; procedure, shortened: as §1
Rattus norvegicus [3] = species: Rattus norvegicus; experiment: Hypolipidemic effects(liver weight) in male rats; procedure, shortened: as §1
Rattus norvegicus [4] = species: Rattus norvegicus; experiment: Hypolipidemic effects(plasma cholesterol) in male rats; procedure, shortened: as §1
Rattus norvegicus [5] = experiment: Hypolipidemic effects (high-density lipoprotein (HDL) cholesterol) in male rats;Compound was screening orally at 50 mg/Kg; procedure, shortened: as §1
Rattus norvegicus [6] = experiment: Hypolipidemic effects (high-density lipoprotein (HDL) cholesterol) in male rats; Compound was screening orally at 50 mg/Kg; procedure, shortened: as §1
Rattus norvegicus [7] = experiment: Hypolipidemic effects (low-density lipoprotein (LDL) cholesterol) in male rats;Compound was screening orally at 50 mg/Kg; procedure, shortened: as §1

| Compound | Change (Rattus norvegicus [1]) [%] | Change (Rattus norvegicus [2]) [%] | Change (Rattus norvegicus [3]) [%] | Change (Rattus norvegicus [4]) [%] | Change (Rattus norvegicus [5]) [%] | Change (Rattus norvegicus [6]) [%] | Change (Rattus norvegicus [7]) [%] |
| --- | --- | --- | --- | --- | --- | --- | --- |
| CCCC(=O)c1cc(OCCCC(C)(C)C(=O)OC)ccc1OCCCC(C)(C)C(=O)OC | 0 | -52 | 34 | 39 | 1100 |  |  |
| CC(C)(CCCOc1ccc(S(=O)(=O)CCCC(C)(C)C(=O)O)cc1)C(=O)O | 0 | -20 | 9 | 0 |  | 93 |  |
| CC(C)(CCCCCOc1cccc(OCCCCCC(C)(C)C(=O)O)c1)C(=O)O | 0 | -27 | 0 | -22 | 48 |  |  |
| COC(=O)C(C)(C)CCCOc1cc(OCCCC(C)(C)C(=O)OC)cc(-c2ccccc2)c1 | 0 | -42 | 13 | -41 |  | 0 |  |
| Cc1ccccc1-c1cc(OCCCC(C)(C)C(=O)O)ccc1OCCCC(C)(C)C(=O)O | 55 | -52 | 22 | 0 |  | 628 |  |
| COC(=O)C(C)(C)CCCOc1ccc(Br)c(OCCCC(C)(C)C(=O)OC)c1 | 0 | -52 | 5 | -47 |  | 26 |  |
| COC(=O)C(C)(C)CCCSc1ccc(Oc2ccc(SCCCC(C)(C)C(=O)OC)cc2)cc1 | 0 |  | 4 | -29 |  | 0 | -31 |
| CC(C)(CCCOc1ccc(Oc2ccc(OCCCC(C)(C)C(=O)O)cc2)cc1)C(=O)O | 0 | -36 | 0 | -35 |  | 0 |  |
| CC(C)(CCCOc1ccc(OCCCC(C)(C)C(=O)O)c(CO)c1)C(=O)O | 18 |  | 9 | 40 |  | 319 | 0 |
| CC(C)(CCOc1cccc(OCCC(C)(C)C(=O)O)c1)C(=O)O | 240 | -46 | 17 | -28 | 383 |  |  |
| CC(C)(CO)CCCOc1ccc(OCCCC(C)(C)CO)c(-c2ccccc2)c1 | 0 | -36 | 30 | 37 |  | 1105 |  |
| CC(C)(CCOc1ccc(Sc2ccc(OCCC(C)(C)C(=O)O)cc2)cc1)C(=O)O | -32 |  | 0 | -25 | 46 |  |  |
| CC(C)(CCCOc1ccc(OCCCC(C)(C)C(=O)O)cc1)C(=O)O | 0 | -27 |  | -45 | 791 | 44 |  |
| COC(=O)C(C)(C)CCCSc1ccc(-c2ccc(SCCCC(C)(C)C(=O)OC)cc2)cc1 | 60 | -39 | 14 | 0 |  | 245 |  |
| CC(C)(CCOc1ccc(OCCC(C)(C)C(=O)O)c(Cl)c1)C(=O)O | -32 |  | 13 | -62 | 348 |  |  |
| CC(C)(CCCOc1cc(Cl)c(OCCCC(C)(C)C(=O)O)cc1Cl)C(=O)O | 35 |  | 41 | -55 | 384 |  |  |
| COC(=O)C(C)(C)CCCOc1ccc(OCCCC(C)(C)C(=O)OC)c(C=O)c1 | 0 | -20 | 9 | 0 |  | 217 |  |
| COC(=O)C(C)(C)CCCCCOc1ccccc1OCCCCCC(C)(C)C(=O)OC | 140 | -19 | 11 | 0 |  | 276 |  |
| Cc1cc(SCCCC(C)(C)C(=O)O)c(C)cc1OCCCC(C)(C)C(=O)O | 0 | -35 | 14 | -20 |  | 220 |  |
| COC(=O)C(C)(C)CCCOc1cc(OC)c(OCCCC(C)(C)C(=O)OC)cc1OC | 0 |  | 0 | -33 | 39 |  |  |
| COC(=O)C(C)(C)CCCOc1ccc(OCCCC(C)(C)C(=O)OC)c(/C=N/NC(N)=O)c1 | 0 | -33 | 4 | -28 | 0 |  |  |
| CC(C)(CCCOc1ccc(OCCCC(C)(C)C(=O)O)c(Sc2ccccc2)c1)C(=O)O | 44 | -30 | 14 | 32 |  | 428 |  |
